Tested on: T cell hybridoma HH8
Assay: Activation of T cell hybridoma HH8 by PT-gluten
Assay type: cell-based, mouse
Conditions: HH8 and DB4, in words
Procedure, shortened: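 Irradiated (8,000 rads) T2DM cells (100,000) retrovirally expressing DQ2 WT or mutant co-cultured 16-24 h with HH8 hybridoma (100,000) and titrated PT-gluten (0.06-3 μg/μl); supernatant IL-2 by mouse IL-2 ELISA. PT-gluten: gluten digested with pepsin (pH 2.0), then trypsin/chymotrypsin (pH 6), 37°C; heat-inactivated; dialysed high-molecular-weight fraction deamidated with guinea pig transglutaminase (100 ug/ml, 1mM CaCl2, 37°C, 2h).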

Sequence	effect of DM on presentation of the epitope
QLQPFPQPELPYPQPQS [α-gliadin 57-73 Q65E]	suppressed by DM in endocytic compartments
PQPELPYPQPQL [α-II-gliadin 62-70]	DM-suppressed epitope

From publication PMC3159820 (Journal of immunology (Baltimore, Md. : 1950), 2011)
